What was measured:
Type in all cases: functional
[1] = test system: NCI-H522; test: Growth inhibition of human NCI-H522 cells at 10 uM after 48 hrs by SRB assay; conditions: NCI-H522, 48 h, read-out: GI
Outline: (§1)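 Cells grown in RPMI 1640 with 5% FBS and 2 mM L-glutamine, plated at 5000–40,000 cells/well by doubling time and preincubated 24 h (37 °C, 5% CO2); a time-zero plate is TCA-fixed. Single dose added, then 48 h incubation. Fixed with cold TCA, stained with 0.4% SRB, dye solubilized in 10 mM Tris base, absorbance at 515 nm; percent growth vs time-zero and untreated control.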

[2] = test system: NCI-H460; test: Growth inhibition of human NCI-H460 cells at 10 uM after 48 hrs by SRB assay; conditions: NCI-H460, 48 h, read-out: GI; outline: as §1
[3] = test system: HOP-62; test: Growth inhibition of human HOP62 cells at 10 uM after 48 hrs by SRB assay; conditions: HOP-62, 48 h, read-out: GI; outline: as §1
[4] = test system: HL-60(TB); test: Growth inhibition of human HL-60(TB) cells at 10 uM after 48 hrs by SRB assay; conditions: HL-60, 48 h, read-out: GI
Outline: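 Single-concentration pass across the 60-line panel in RPMI 1640 with 5% FBS. Cells preincubated 24 h, then exposed 48 h at 37 °C, 5% CO2. Read by SRB staining with absorbance at 515 nm. Percent growth is taken relative to time-zero and untreated controls and reported as percent growth inhibition (GI %).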

[5] = test system: BT-549; test: Growth inhibition of human BT549 cells at 10 uM after 48 hrs by SRB assay; conditions: BT-549, 48 h, read-out: GI; outline: as §1
[6] = test system: T47D; test: Growth inhibition of human T47D cells at 10 uM after 48 hrs by SRB assay; conditions: read-out: GI
Outline: (§2)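 NCI 60-cell-line screen with a single 10 µM dose. Cells are grown in RPMI 1640 with 5% FBS and 2 mM L-glutamine, plated at 5000–40,000 cells/well according to doubling time, and preincubated 24 h at 37 °C, 5% CO2; time-zero plates are TCA-fixed at that point. Drug exposure is 48 h. Adherent cells are fixed with cold TCA, stained with 0.4% SRB in 1% acetic acid and read at 515 nm. Percent growth is calculated relative to time-zero and untreated controls and reported as GI%.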

[7] = test system: Hs-578T; test: Growth inhibition of human Hs578T cells at 10 uM after 48 hrs by SRB assay; conditions: read-out: GI; outline: as §1
[8] = test system: MCF7; test: Growth inhibition of human MCF7 cells at 10 uM after 48 hrs by SRB assay; conditions: MCF7, 48 h, read-out: GI; outline: as §1
[9] = test system: TK-10; test: Growth inhibition of human TK10 cells at 10 uM after 48 hrs by SRB assay; conditions: TK-10, 48 h, read-out: GI; outline: as §2
[10] = test system: SN12C; test: Growth inhibition of human SN12C cells at 10 uM after 48 hrs by SRB assay; conditions: read-out: GI; outline: as §2
[11] = test system: 786-0; test: Growth inhibition of human 786-0 cells at 10 uM after 48 hrs by SRB assay; conditions: 786-0, 48 h, read-out: GI; outline: as §1
[12] = test system: OVCAR-5; test: Growth inhibition of human OVCAR5 cells at 10 uM after 48 hrs by SRB assay; conditions: OVCAR-5, 48 h, read-out: GI; outline: as §1
[13] = test system: OVCAR-8; test: Growth inhibition of human OVCAR8 cells at 10 uM after 48 hrs by SRB assay; conditions: OVCAR-8, 48 h, read-out: GI; outline: as §1
[14] = test system: SK-MEL-5; test: Growth inhibition of human SK-MEL-5 cells at 10 uM after 48 hrs by SRB assay; conditions: SK-MEL-5, 48 h, read-out: GI; outline: as §1
[15] = test system: MDA-MB-435; test: Growth inhibition of human MDA-MB-435 cells at 10 uM after 48 hrs by SRB assay; conditions: MDA-MB-435, 48 h, read-out: GI; outline: as §1
[16] = test system: LOX IMVI; test: Growth inhibition of human LOXIMVI cells at 10 uM after 48 hrs by SRB assay; conditions: read-out: GI; outline: as §1
[17] = test system: Malme-3M; test: Growth inhibition of human MALME-3M cells at 10 uM after 48 hrs by SRB assay; conditions: read-out: GI; outline: as §1
[18] = test system: U-251; test: Growth inhibition of human U251 cells at 10 uM after 48 hrs by SRB assay; conditions: U-251, 48 h, read-out: GI; outline: as §2
[19] = test system: SNB-19; test: Growth inhibition of human SNB19 cells at 10 uM after 48 hrs by SRB assay; conditions: SNB-19, 48 h, read-out: GI; outline: as §2
[20] = test system: SW-620; test: Growth inhibition of human SW620 cells at 10 uM after 48 hrs by SRB assay; conditions: SW-620, 48 h, read-out: GI; outline: as §2
[21] = test system: HT-29; test: Growth inhibition of human HT-29 cells at 10 uM after 48 hrs by SRB assay; conditions: HT-29, 48 h, read-out: GI; outline: as §1
[22] = test system: KM12; test: Growth inhibition of human KM12 cells at 10 uM after 48 hrs by SRB assay; conditions: KM12, 48 h, read-out: GI; outline: as §1
[23] = test system: HCT-116; test: Growth inhibition of human HCT116 cells at 10 uM after 48 hrs by SRB assay; conditions: HCT-116, 48 h, read-out: GI; outline: as §1

`O=c1c2cccc3c(Nc4ccc(F)cc4)ccc(c32)c2nc3ccccc3n12` was tested, and the inhibition of growth at 10 µM [1] was under 20%, the inhibition of growth at 10 µM [2] was 22.1% and the inhibition of growth at 10 µM [3] was under 20%. It also gave an inhibition of growth at 10 µM [4] of under 20%, an inhibition of growth at 10 µM [5] of under 20% and an inhibition of growth at 10 µM [6] of 76.6%. The inhibition of growth at 10 µM [7] was 26.4%, the inhibition of growth at 10 µM [8] was 89.9% and the inhibition of growth at 10 µM [9] was 24.7%. It also gave an inhibition of growth at 10 µM [10] of under 20%, an inhibition of growth at 10 µM [11] of under 20% and an inhibition of growth at 10 µM [12] of under 20%. The inhibition of growth at 10 µM [13] was under 20%, the inhibition of growth at 10 µM [14] was 29.6% and the inhibition of growth at 10 µM [15] was under 20%. The inhibition of growth at 10 µM [16] was under 20%, the inhibition of growth at 10 µM [17] was under 20% and the inhibition of growth at 10 µM [18] was under 20%. The inhibition of growth at 10 µM [19] was 22.4%, the inhibition of growth at 10 µM [20] was under 20% and the inhibition of growth at 10 µM [21] was under 20%. It also gave an inhibition of growth at 10 µM [22] of 25.6% and an inhibition of growth at 10 µM [23] of under 20%.

Molecule `CCCCNc1ccc2c3c1cccc3c(=O)n1c3ccccc3nc21` has an inhibition of growth at 10 µM [1] of 28.1%, an inhibition of growth at 10 µM [2] of 51.6% and an inhibition of growth at 10 µM [3] of under 20%. For the same molecule, the inhibition of growth at 10 µM [4] was 36.6%, the inhibition of growth at 10 µM [5] was under 20% and the inhibition of growth at 10 µM [6] was 64.3%. For the same molecule, the inhibition of growth at 10 µM [7] was under 20%, the inhibition of growth at 10 µM [8] was 89.7% and the inhibition of growth at 10 µM [9] was 29.8%. It also gave an inhibition of growth at 10 µM [10] of under 20%, an inhibition of growth at 10 µM [11] of under 20% and an inhibition of growth at 10 µM [12] of under 20%. It also gave an inhibition of growth at 10 µM [13] of under 20%, an inhibition of growth at 10 µM [14] of 24.5% and an inhibition of growth at 10 µM [15] of under 20%. It also gave an inhibition of growth at 10 µM [16] of 24.1%, an inhibition of growth at 10 µM [17] of under 20% and an inhibition of growth at 10 µM [19] of under 20%. For the same molecule, the inhibition of growth at 10 µM [20] was under 20%, the inhibition of growth at 10 µM [21] was under 20% and the inhibition of growth at 10 µM [22] was 22.3%. The inhibition of growth at 10 µM [23] was under 20%.

Work on `O=c1c2cccc3c(NCCO)ccc(c32)c2nc3ccccc3n12` yielded an inhibition of growth at 10 µM [1] of under 20%, an inhibition of growth at 10 µM [2] of 42.8% and an inhibition of growth at 10 µM [3] of under 20%. The inhibition of growth at 10 µM [4] was under 20%, the inhibition of growth at 10 µM [5] was under 20% and the inhibition of growth at 10 µM [6] was 31.7%. The inhibition of growth at 10 µM [7] was under 20%, the inhibition of growth at 10 µM [8] was 57.5% and the inhibition of growth at 10 µM [9] was under 20%. It also gave an inhibition of growth at 10 µM [10] of under 20%, an inhibition of growth at 10 µM [11] of under 20% and an inhibition of growth at 10 µM [12] of under 20%. For the same molecule, the inhibition of growth at 10 µM [13] was under 20%, the inhibition of growth at 10 µM [14] was 20.2% and the inhibition of growth at 10 µM [15] was under 20%. The inhibition of growth at 10 µM [16] was under 20%, the inhibition of growth at 10 µM [17] was under 20% and the inhibition of growth at 10 µM [18] was under 20%. The inhibition of growth at 10 µM [19] was under 20%, the inhibition of growth at 10 µM [20] was under 20% and the inhibition of growth at 10 µM [21] was under 20%. For the same molecule, the inhibition of growth at 10 µM [22] was under 20% and the inhibition of growth at 10 µM [23] was under 20%.

Reference: ChEMBL document CHEMBL2424551, “Synthesis, in vitro evaluation and molecular modelling of naphthalimide analogue as anticancer agents” (2013)
